Activity calls are given as the source filed them. No cut-off for these calls is given here.

For test [1], the target named is T1, Growth hormone secretagogue receptor type 1 (Homo sapiens, UniProt Q92847). In words: Antagonist activity at human GHS-R1a transfected in mouse LTK cells after 6 hrs by CRE/luciferase reporter gene assay in presence of ghrelin and rolipram. It is filed as functional, cell-based. The essentials: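 Mouse LTK- cells stably carrying a CMV minimal promoter–3×CRE–luciferase construct, incubated 6 h with rolipram, saturating ghrelin and varied compound concentrations. Cells were then lysed and luminescence read. IC50 fitted from the curves.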

The target of test [2] is T1, Growth hormone secretagogue receptor type 1. Briefly: Displacement of [125I]-His9-ghrelin from human GHS-R1a transfected in pig LLC PK-1 cell membranes after 60 mins by gamma counting method. In outline:
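Competition binding on membranes from LLC PK-1 cells transfected with GHS-R1a, using 0.3 nM ¹²⁵I-His9-ghrelin against increasing compound concentrations. Ki derived from the binding curves.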

Test [3] has the same target. In words: Partial agonist activity at human GHS-R1a expressed in HEK293T cells at 10^-5 M after 45 mins by HTRF-based IP3 turnover assay. The test is classed as functional, cell-based. The conditions noted are these: HEK-293T. In general terms: TR-FRET usually uses a lanthanide donor and a delayed reading to cut background.
The target is the same in test [4]. In words: Antagonist activity at human GHS-R1a transfected in CHO cells assessed as inhibition of ghrelin-induced intracellular calcium mobilization measured over 60 secs by fluo-4AM dye-based fluorometric method. It is filed as functional, cell-based. (In general: A change in cytosolic calcium serves as a functional read-out for many receptors and channels.)
The target is the same in test [5]. Briefly: Agonist activity at human GHS-R1a expressed in HEK293T cells after 45 mins by HTRF-based IP3 turnover assay. It is filed as functional, cell-based, HEK-293T. The following applies: for Emax: HEK-293T.
For test [6] the target is unchanged. Briefly: Competitive binding affinity to human SNAP-tagged GHS-R1a expressed in HEK293T cells incubated at 4 degC for 3 hrs or at room temperature for 1 hr by Tag-lite assay. It is filed as cell-based, HEK-293T. In outline: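 Tag-lite binding measured by FRET between terbium cryptate attached to SNAP-tag-fused GHS-R1a and a red fluorescent high-affinity ghrelin ligand. Ki obtained from the fluorescent binding data.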

T1 sequence (Q92847 whole entry): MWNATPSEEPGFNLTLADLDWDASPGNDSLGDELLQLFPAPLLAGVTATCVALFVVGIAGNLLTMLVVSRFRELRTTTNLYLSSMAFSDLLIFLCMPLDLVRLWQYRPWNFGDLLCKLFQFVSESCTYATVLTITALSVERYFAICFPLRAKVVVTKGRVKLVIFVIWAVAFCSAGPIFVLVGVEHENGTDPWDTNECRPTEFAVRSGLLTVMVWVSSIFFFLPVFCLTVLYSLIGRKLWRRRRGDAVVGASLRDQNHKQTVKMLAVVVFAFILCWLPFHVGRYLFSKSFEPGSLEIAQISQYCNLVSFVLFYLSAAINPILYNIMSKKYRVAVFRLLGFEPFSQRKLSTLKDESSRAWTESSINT

A word on the IC50: it is the concentration needed to halve the response being measured. In general, Ki refers to a measure of affinity in units of concentration, obtained from inhibition or displacement. Read a high Ki as weaker binding. For `COc1ccc(Cn2c([C@@H](Cc3ccccc3)NC(C)=O)nnc2[C@@H](Cc2c[nH]c3ccccc23)NC(=O)[C@@H]2CNCCO2)cc1`, the IC50 was 9 nM in test [1] and 3 nM in test [4]. Also, in test [2], the Ki was 2 nM. Further, the result in test [3] was Active.

By EC50 is commonly meant the midpoint of the concentration-response curve. Low values mean higher potency in that assay, high ones lower potency in that assay. In test [5], `COC(=O)C(CC(C)C)C(=O)N[C@H](Cc1c[nH]c2ccccc12)c1nnc([C@@H](Cc2c[nH]c3ccccc23)NC(=O)[C@@H](N)CCCCN)n1Cc1ccc(OC)cc1` (mixture of isomers) returned an EC50 of 20 nM and an Emax of 81%. Further, in test [6], the Ki was determined as 17 nM.

For the molecule `COc1ccc(Cn2c([C@@H](N)Cc3ccccc3)nnc2[C@@H](Cc2c[nH]c3ccccc23)NC(=O)c2ccccn2)cc1`, the results for the IC50 in test [1] and in test [4] were 320 nM and 150 nM, respectively. Also, affinity in test [2] was put at a Ki of 62 nM.

On to `COc1ccc(Cn2c(C(Cc3c[nH]c4ccccc34)NC(=O)C3CCNCC3)nnc2[C@@H](Cc2c[nH]c3ccccc23)NC(=O)C(CC(C)C)NC(=O)C(CC(C)C)NC(C)=O)cc1` (single isomer, unassigned), for which, in test [5], it took 4.4 nM to reach a half-maximal effect (EC50) and the Emax was determined as 108%. Moreover, the affinity in test [6] corresponds to a Ki of 2 nM.

Consider `COc1ccc(Cn2c([C@@H](Cc3ccccc3)NC(C)=O)nnc2[C@@H](Cc2c[nH]c3ccccc23)NC(=O)c2ncccc2F)cc1`, for which the IC50 in test [1] and in test [4] was 2 nM in each case. Besides, in test [2], the inhibition constant (Ki) is 4 nM. For the same molecule, the result in test [3] was Active.

Consider `COc1ccc(Cn2c([C@@H](Cc3ccccc3)NC(C)=O)nnc2[C@@H](Cc2c[nH]c3ccccc23)NC(=O)c2ccccn2)cc1`, for which, in test [3], the result was Active.

Consider `COc1ccc(Cn2c([C@H](Cc3c[nH]c4ccccc34)NC(C)=O)nnc2[C@@H](Cc2c[nH]c3ccccc23)NC(=O)c2ccccn2)cc1`, for which the figures for the half-inhibitory concentration (IC50) in test [1] and in test [4] were 100 nM and 190 nM, respectively. The molecule further came in with a Ki in test [2] of 62 nM.

Turning to `COc1ccc(Cn2c([C@@H](Cc3c[nH]c4ccccc34)NC(C)=O)nnc2[C@@H](Cc2c[nH]c3ccccc23)NC(=O)[C@@H](N)CCCCN)cc1`, in test [5], the response was half-maximal at 4 nM (EC50) and the Emax was 89%. This molecule registered a Ki in test [6] of 2.5 nM.

`COc1ccc(Cn2c([C@H](N)Cc3c[nH]c4ccccc34)nnc2[C@@H](Cc2c[nH]c3ccccc23)NC(=O)C(C)(C)N)cc1`: the IC50 in test [1] was 130 nM; in test [4], 90 nM. Also, affinity in test [2] was put at a Ki of 131 nM.

Regarding `COc1ccc(Cn2c([C@@H](Cc3ccccc3)NC(C)=O)nnc2[C@@H](Cc2c[nH]c3ccccc23)NC(=O)C(C)(C)N)cc1`, the IC50 turned out to be 70 nM in test [1] and 90 nM in test [4]. This molecule gave a Ki in test [2] of 46 nM.

Turning to `COc1ccc(Cn2c([C@H](Cc3c[nH]c4ccccc34)NC=O)nnc2[C@@H](Cc2c[nH]c3ccccc23)NC(=O)c2ccccn2)cc1`, the IC50 in test [1] is 410 nM; in test [4], 1200 nM. Further, the Ki in test [2] is 154 nM.

As for `COc1ccc(Cn2c([C@H](N)Cc3ccccc3)nnc2[C@@H](Cc2c[nH]c3ccccc23)NC(=O)c2ccccn2)cc1`, the IC50 in test [1] came out at 7 nM; in test [4], 4 nM. Also, the Ki in test [2] came out at 18 nM.

In the case of `COC(=O)[C@H](CC(C)C)NC(=O)C(CC(C)C)C(=O)N[C@H](Cc1c[nH]c2ccccc12)c1nnc([C@@H](Cc2c[nH]c3ccccc23)NC(=O)[C@@H](N)CCCCN)n1Cc1ccc(OC)cc1` (some centres undefined), in test [5], a half-maximal response (EC50) required 82 nM and the Emax amounted to 82%. For the same molecule, the Ki in test [6] came out at 220 nM.

In test [5], `COc1ccc(Cn2c([C@@H](Cc3c[nH]c4ccccc34)NC(=O)[C@H](CC(C)C)NC(=O)[C@H](CC(C)C)NC(C)=O)nnc2[C@@H](Cc2c[nH]c3ccccc23)NC(=O)C(C)(C)O)cc1` yielded an EC50 of 74 nM and an Emax of 75%. For the same molecule, the Ki in test [6] came out at 3 nM.

As to `COc1ccc(Cn2c([C@@H](Cc3ccccc3)NC=O)nnc2[C@@H](Cc2c[nH]c3ccccc23)NC(=O)c2ccccn2)cc1`, the IC50 turned out to be 8 nM in test [1] and 3 nM in test [4]. In test [2], the Ki worked out at 8 nM. Also, the result in test [3] was Active.

For `COc1ccc(Cn2c([C@@H](N)Cc3c[nH]c4ccccc34)nnc2[C@@H](Cc2c[nH]c3ccccc23)NC(=O)C(C)(C)N)cc1`, the IC50 in test [1] and in test [4] was over 1000 nM in each case. This molecule yielded a Ki in test [2] of over 1000 nM.

As for `COc1ccc(Cn2c([C@@H](Cc3c[nH]c4ccccc34)NC(C)=O)nnc2[C@@H](Cc2c[nH]c3ccccc23)NC(=O)c2ccccn2)cc1`, the half-inhibitory concentration (IC50) in test [1] was 2 nM; in test [4], 3 nM. The molecule further showed a Ki in test [2] of 9 nM.

With `COc1ccc(Cn2c([C@H](Cc3c[nH]c4ccccc34)NC(C)=O)nnc2[C@@H](Cc2c[nH]c3ccccc23)NC(=O)C(C)(C)N)cc1`, the IC50 in test [1] and in test [4] was over 1000 nM each time. This molecule also displayed a Ki in test [2] of over 1000 nM.

In test [5], `COc1ccc(Cn2c([C@@H](Cc3c[nH]c4ccccc34)NC(=O)C(CC(C)C)C(=O)N[C@@H](CC(C)C)C(N)=O)nnc2[C@@H](Cc2c[nH]c3ccccc23)NC(=O)[C@@H](N)CCCCN)cc1` (mixture of isomers) displayed an EC50 of 170 nM and an Emax of 60%. Also, the Ki in test [6] was 210 nM.

For `COc1ccc(Cn2c([C@@H](Cc3c[nH]c4ccccc34)NC(=O)[C@H](CC(C)C)NC(=O)[C@H](CC(C)C)NC(C)=O)nnc2[C@@H](Cc2c[nH]c3ccccc23)NC(=O)C(C)(C)N)cc1`, in test [5], the EC50 is 0.8 nM and the Emax is 80%. In test [6], the affinity, expressed as Ki, was 30 nM.

`COc1ccc(Cn2c([C@@H](N)Cc3ccccc3)nnc2[C@@H](Cc2c[nH]c3ccccc23)NC(=O)C(C)(C)N)cc1`: the IC50 in test [1] and in test [4] was over 1000 nM throughout. Also, the Ki in test [2] is over 1000 nM.

In test [5], `COc1ccc(Cn2c([C@@H](Cc3c[nH]c4ccccc34)NC=O)nnc2[C@@H](Cc2c[nH]c3ccccc23)NC(=O)[C@@H](N)CCCCN)cc1` had an EC50 of 10 nM and an Emax of 89%. Moreover, the affinity in test [6] corresponds to a Ki of 8 nM.

Turning to `COc1ccc(Cn2c([C@@H](Cc3c[nH]c4ccccc34)NC=O)nnc2[C@@H](Cc2c[nH]c3ccccc23)NC(=O)C(C)(C)N)cc1`, the IC50 stood at 60 nM in test [1] and 33 nM in test [4]. Further, the Ki in test [2] is 46 nM.

On to `COc1ccc(Cn2c([C@H](Cc3c[nH]c4ccccc34)NC(=O)[C@H]3CNCCO3)nnc2[C@@H](Cc2c[nH]c3ccccc23)NC(=O)[C@@H](CC(C)C)NC(=O)[C@@H](CC(C)C)NC(C)=O)cc1` (stereo in doubt), for which, in test [5], the EC50 came out at 60 nM and the Emax turned out to be 75%. Moreover, the affinity in test [6] corresponds to a Ki of 50 nM.

For the molecule `COc1ccc(Cn2c([C@@H](Cc3ccccc3)NC=O)nnc2[C@@H](Cc2c[nH]c3ccccc23)NC(=O)C(C)(C)N)cc1`, the IC50 is 113 nM in test [1] and 43 nM in test [4]. Besides, in test [2], affinity was put at a Ki of 59 nM.

In the case of `COc1ccc(Cn2c([C@@H](Cc3c[nH]c4ccccc34)NC(C)=O)nnc2[C@@H](Cc2c[nH]c3ccccc23)NC(=O)C(C)(C)N)cc1`, the IC50 in test [1] amounted to 22 nM. This molecule registered a Ki in test [2] of 12 nM.

Consider `COc1ccc(Cn2c([C@H](N)Cc3ccccc3)nnc2[C@@H](Cc2c[nH]c3ccccc23)NC(=O)C(C)(C)N)cc1`, for which the results for the IC50 in test [1] and in test [4] were 115 nM and 135 nM, respectively. Also, the Ki in test [2] was 154 nM.

For `COc1ccc(Cn2c([C@H](Cc3ccccc3)NC(C)=O)nnc2[C@@H](Cc2c[nH]c3ccccc23)NC(=O)C(C)(C)N)cc1`, the IC50 in test [1] and in test [4] was over 1000 nM throughout. The molecule further yielded a Ki in test [2] of over 1000 nM.

The values are drawn from ChEMBL document CHEMBL3797137, “New ligands of the ghrelin receptor based on the 1,2,4-triazole scaffold by introduction of a second chiral center” (Bioorg Med Chem Lett, 2016).
